As a reminder, the GI50 is the concentration at which growth is held to half of that of the control. Broadly, the IC50 is the concentration that gives 50% inhibition. A low value points to greater potency.

For one test, the system named is A2780. The test can be described thus: 50% growth inhibition of A2780 (Human ovarian carcinoma) cell line compared with untreated control cells. In kind it is functional. In short, it runs like this: (§1)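 MTT assay in cells in logarithmic growth, plated in triplicate at 2,500–3,500 cells/well and grown 24 h before test agent was added (day 0). Cultures at 37 °C, 5% CO₂, in media with 10% foetal bovine serum, penicillin, streptomycin and glutamine. Agents were dissolved in DMSO as 5 mM stocks. Absorbance was read at 540 nm. GI50 was taken from the optical density difference between day 0 and the end of drug exposure.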

Another test concerns NCI-H460. The test can be described thus: 50% growth inhibition of H460 (human lung carcinoma) cell line compared with untreated control cells. The class given is functional. In short, it runs like this: as §1
For the next test, the system named is G-401. Put plainly: 50% growth inhibition of G401 (human kidney carcinoma) cell line compared with untreated control cells. The class given is functional. In short, it runs like this:
as §1

Test [1] in a line: Inhibitory activity against protein phosphatase 2A from human red blood cells. The procedure, abridged: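 Purified PP2A (0.3 mU/well) was preincubated 10 min with inhibitor in 50 mM Tris–HCl, pH 7.0, with CaCl₂. The reaction was started with hexapeptide substrate […] (200 μM), run 60 min at room temperature, and stopped with malachite green. A650 was read after 10 min. IC50 came from dose–response curves as the mean of three independent replicates.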

Another test deals with HT-29. Put plainly: 50% growth inhibition of HT-29 (human colorectal carcinoma) cell line compared with untreated control cells. In kind it is functional. In short, it runs like this:
as §1

A further test deals with L1210. The test can be described thus: 50% growth inhibition of L1210 (murine leukemia) cell line compared with untreated control cells. The class given is functional. The following applies: Mus musculus. The procedure, abridged:
as §1

For `COC(=O)C1C(C(=O)Nc2ccc(Cl)cc2)[C@H]2CC[C@@H]1O2` (stereo not given in full), the GI50 is 98 µM with A2780; above 100 µM in the test on NCI-H460; above 100 µM with G-401; above 100 µM in the test with HT-29; above 100 µM in the test on L1210. Further, the IC50 in test [1] was above 100 µM.

In the case of `COC(=O)c1cccc(NC(=O)C2C(C(=O)O)[C@@H]3C=C[C@H]2O3)c1` (stereo not given in full), the GI50 is 97 µM in the test with A2780; above 100 µM with NCI-H460; above 100 µM in the test with G-401; above 100 µM in the test on HT-29; above 100 µM in the test on L1210. In test [1], this compound displayed an IC50 of 12 µM.

In the case of `O=C(O)c1cccc(NC(=O)C2C(C(=O)O)[C@@H]3C=C[C@H]2O3)c1` (stereo not given in full), the GI50 with A2780 is 82 µM; in the test on NCI-H460, above 100 µM; in the test on G-401, above 100 µM; in the test with HT-29 it was above 100 µM; in the test with L1210, above 100 µM. Moreover, the midpoint of inhibition in test [1], the IC50, lay at 7 µM.

As for `N#CC[C@]12C=C[C@H](O1)[C@@H]1C(=O)OC(=O)C12` (stereo not given in full), the GI50 is 85 µM with A2780; above 100 µM in the test with NCI-H460; above 100 µM with G-401; above 100 µM with HT-29; above 100 µM in the test on L1210. In addition, the IC50 in test [1] is above 100 µM.

With `COC(=O)c1cccc(NC(=O)C2C(C(=O)O)[C@@H]3CC[C@H]2O3)c1` (stereo not given in full), the GI50 in the test with A2780 is 90 µM; with NCI-H460 it was above 100 µM; in the test on G-401, above 100 µM; with HT-29 it was above 100 µM; in the test on L1210 it was above 100 µM. The same compound gave an IC50 in test [1] of 7.7 µM.

With `CCOC(=O)c1ccc(NC(=O)C2C(C(=O)O)[C@@H]3C=C[C@H]2O3)cc1` (stereo not given in full), the GI50 with A2780 is 83 µM; in the test with NCI-H460 it was above 100 µM; in the test with G-401 it was above 100 µM; with HT-29, above 100 µM; in the test on L1210 it was above 100 µM. Moreover, the IC50 in test [1] was found to be 21 µM.

As to `CC(=O)NC[C@@]12C=C[C@@H](O1)C1C(=O)OC(=O)[C@H]12` (stereo not given in full), the GI50 in the test with A2780 was 98 µM; in the test with NCI-H460, above 100 µM; in the test on G-401 it was above 100 µM; in the test on HT-29, above 100 µM; in the test on L1210, above 100 µM. The compound further showed an IC50 in test [1] above 100 µM.

Turning to `CN(C)C(=O)C1C(C(=O)O)[C@@H]2C=C[C@H]1O2.CNC` (stereo not given in full), the GI50 came out at 40 µM in the test with A2780; 41 µM with NCI-H460; 25 µM in the test on G-401; 49 µM with HT-29; 48 µM with L1210. In test [1], this compound came in with an IC50 of 3.2 µM.

In the case of `CC(=O)NC[C@@]12CC[C@@H](O1)C1C(=O)OC(=O)[C@H]12` (stereo not given in full), the GI50 in the test on A2780 was 95 µM; in the test on NCI-H460, above 100 µM; in the test on G-401, above 100 µM; with HT-29, above 100 µM; in the test on L1210 it was above 100 µM. In test [1], this compound returned an IC50 above 100 µM.

`CN.CNC(=O)C1C(C(=O)O)[C@@H]2C=C[C@H]1O2` (stereo not given in full): the GI50 was 88 µM in the test on A2780; above 100 µM in the test with NCI-H460; above 100 µM in the test on G-401; 89 µM in the test on HT-29; above 100 µM in the test with L1210. The same compound yielded an IC50 in test [1] above 100 µM.

With `CCOC(=O)c1ccc(NC(=O)C2C(C(=O)O)[C@@H]3CC[C@H]2O3)cc1` (stereo not given in full), the GI50 was 80 µM with A2780; above 100 µM in the test on NCI-H460; above 100 µM with G-401; above 100 µM with HT-29; above 100 µM with L1210. In addition, in test [1], half-maximal inhibition (IC50) required 9.2 µM.

Take `O=C(OC[C@H]1C[C@@H]2O[C@H]1[C@H]1C(=O)OC(=O)[C@H]12)c1ccccc1`: the GI50 is 30 µM in the test on A2780; 43 µM with NCI-H460; 53 µM in the test on G-401; 57 µM with HT-29; 49 µM with L1210. The same compound displayed an IC50 in test [1] of 13 µM.

As to `O=C1OC(=O)C2C1[C@@H]1CC[C@H]2O1` (stereo not given in full), the 50% growth inhibitory concentration (GI50) with A2780 turned out to be 39 µM; with NCI-H460, 50 µM; in the test with G-401, 35 µM; with HT-29, 33 µM; in the test with L1210 it was 13 µM. Moreover, in test [1], inhibition was half-maximal at 0.96 µM (IC50).

Turning to `O=C(O)C1C(C(=O)OCc2ccccc2)[C@H]2CC[C@@H]1O2` (single isomer, unassigned), the GI50 was 81 µM in the test on A2780; above 100 µM with NCI-H460; above 100 µM in the test with G-401; above 100 µM in the test on HT-29; above 100 µM in the test with L1210. The IC50 in test [1] was above 100 µM.

Turning to `C[C@@]12C(=O)OC(=O)[C@]1(C)[C@H]1CC[C@@H]2O1` [CANTHARIDIN], the GI50 in the test on A2780 came out at 10 µM; in the test on NCI-H460, 4.3 µM; in the test with G-401, 3.5 µM; with HT-29, 6.4 µM; in the test on L1210, 15 µM. Moreover, in test [1], it took 0.6 µM to reach half-maximal inhibition (IC50).

The record behind these values is ChEMBL document CHEMBL1147524, “Modified norcantharidins; synthesis, protein phosphatases 1 and 2A inhibition, and anticancer activity” (Bioorg Med Chem Lett, 2004).
